{"data": "Results collected from several papers", "SLC22A8": "Organic anion transporter 3 (SLC22A8, Homo sapiens, UniProt Q8TCC7)", "CDC7": "Cell division cycle 7-related protein kinase (CDC7, Homo sapiens, UniProt O00311)", "RORC": "Nuclear receptor ROR-gamma (RORC, Homo sapiens, UniProt P51449)", "SIRT2": "NAD-dependent protein deacetylase sirtuin-2 (SIRT2, Homo sapiens, UniProt Q8IXJ6)", "AMY2": "Pancreatic alpha-amylase (AMY2, Sus scrofa, UniProt P00690)", "note": "Protocols differ between the studies behind these lines."}
{"SMILES": "C=C(C)[C@@H]1CCC(C)=C[C@H]1c1c(O)cc(CCCCC)cc1O", "target": "Prostaglandin E synthase (PTGES, Homo sapiens, UniProt O14684)", "test": "enzyme activity, inhibitor", "IC50": "> 10000 nM"}
{"SMILES": "COc1cc(N2CCN(C)CC2)ccc1Nc1ncc2c(n1)N(C)c1ccccc1C(=O)N2", "target": "Serine/threonine-protein kinase DCLK1 (DCLK1, Homo sapiens, UniProt O15075)", "test": "enzyme activity, inhibitor, mobility shift", "IC50": "> 1000 nM"}
{"SMILES": "COc1cc2nccc(Oc3ccc(NC(=O)c4cc5c(n(-c6ccccc6)c4=O)CCCC5=O)nc3)c2cc1OC", "target": "Tyrosine-protein kinase FRK (FRK, Homo sapiens, UniProt P42685)", "test": "enzyme activity in cells, inhibitor, ATP luminescence", "IC50": "> 100 nM"}
{"SMILES": "Cc1cnc(-c2ccc(-c3ccc(NC(=O)Nc4c(F)cc(F)cc4F)cc3F)c3c2C(=O)NC3)[nH]1", "target": "Serine/threonine-protein kinase 3 (STK3, Homo sapiens, UniProt Q13188)", "test": "enzyme activity, inhibitor", "IC50": "7.1 nM"}
{"SMILES": "O=C(O[C@H]1[C@@H]2C=CO[C@@H](O[C@@H]3O[C@H](CO)[C@@H](O)[C@H](O)[C@H]3O)[C@@H]2[C@@]2(CO)O[C@@H]12)c1ccc(O)cc1", "target": "SLC22A8", "test": "transporter uptake, inhibitor, radiometric", "test system": "HEK293", "conditions": "10 min", "IC50": "83000 nM"}
{"SMILES": "O=C(O)CNC(=O)C(=O)O", "target": "Hypoxia-inducible factor 1-alpha inhibitor (HIF1AN, Homo sapiens, UniProt Q9NWT6)", "test": "enzyme activity, inhibitor, mass spectrometry", "IC50": "< 1000 nM"}
{"SMILES": "CN1c2ccccc2C(=NN=Cc2cc3ccc(Cl)cc3nc2Cl)CS1(=O)=O", "target": "Amine oxidase [flavin-containing] A (Maoa, Rattus norvegicus, UniProt P21396)", "test": "enzyme activity, inhibitor, fluorescence", "IC50": "2030 nM"}
{"SMILES": "CCS(=O)(=O)N1CC(CC#N)(n2cc(-c3ncnc4[nH]ccc34)cn2)C1", "target": "SLC22A8", "test": "transporter uptake, inhibitor, radiometric", "IC50": "8400 nM"}
{"SMILES": "Cc1cc(-c2cc3nc([C@@H](N)C(C)C)[nH]c(=O)c3s2)ccn1", "target": "CDC7", "test": "enzyme activity, inhibitor", "IC50": "1790 nM"}
{"SMILES": "CCCCCCCCCCCCCC(=O)Oc1ccc2ccc(=O)oc2c1", "target": "DNA polymerase I, thermostable (polA, Thermus aquaticus, UniProt P19821)", "test": "enzyme activity, inhibitor", "IC50": "113000 nM"}
{"SMILES": "Cc1cccc(Br)c1COc1ccc2c(c1)N(S(=O)(=O)c1cccc(C(F)(F)F)c1)CC2", "target": "RORC", "test": "ligand displacement, radioligand", "IC50": "160 nM"}
{"SMILES": "CCCCCCCCCCCCNC(=S)NCCCC[C@H](NC(=O)OCc1ccccc1)C(=O)N[C@@H](Cc1c[nH]c2ccccc12)C(=O)N[C@@H](CCCCNC(=N)N)C(N)=O", "target": "SIRT2", "test": "enzyme activity, inhibitor", "IC50": "210 nM"}
{"SMILES": "O=C(O)C1=CC(=C(c2ccc(O)c(C(=O)O)c2)c2ccc(O)c(C(=O)O)c2)C=CC1=O", "target": "Flap endonuclease 1 (Homo sapiens, UniProt P39748)", "test": "enzyme activity, inhibitor, fluorescence", "conditions": "with preincubation", "IC50": "630 nM"}
{"SMILES": "COc1ccc(S(=O)(=O)N/N=C2\\C(=O)Nc3ccc([N+](=O)[O-])cc32)cc1", "target": "AMY2", "test": "enzyme activity, inhibitor", "IC50": "8200 nM"}
{"SMILES": "OC[C@@H]1[C@@H](O)[C@H](O)[C@@H](O)[C@@H]2O[C@H]12", "target": "Beta-glucosidase (GBA2, Homo sapiens, UniProt Q9HCG7)", "test": "enzyme activity, inhibitor", "conditions": "pH 8, lysate", "IC50": "5350 nM"}
{"SMILES": "COc1ccc(S(=O)(=O)N/N=C2\\C(=O)Nc3ccc(Cl)cc32)cc1", "target": "AMY2", "test": "enzyme activity, inhibitor", "IC50": "13100 nM"}
{"SMILES": "O=S(=O)(c1cccc(C(F)(F)F)c1)N1c2cc(OCc3c(F)cncc3Cl)ccc2CC1C(F)(F)F (centres unmarked)", "target": "RORC", "test": "ligand displacement, radioligand", "IC50": "290 nM"}
{"SMILES": "O=C1Nc2ccccc2/C1=N/NS(=O)(=O)c1cc(Cl)cc(Cl)c1O", "target": "AMY2", "test": "enzyme activity, inhibitor", "IC50": "1600 nM"}
{"SMILES": "O=S(=O)(c1cccc(C(F)(F)F)c1)N1CCc2ccc(OCc3c(Cl)cncc3Cl)cc21", "target": "RORC", "test": "ligand displacement, radioligand", "IC50": "180 nM"}
{"SMILES": "CC(C)[C@H](N)c1nc2cc(N3CCNCC3)sc2c(=O)[nH]1", "target": "CDC7", "test": "enzyme activity, inhibitor", "IC50": "> 10000 nM"}
{"SMILES": "COc1cc(Cl)ccc1COc1ccc2c(c1)N(S(=O)(=O)c1cccc(C(F)(F)F)c1)CC2", "target": "RORC", "test": "ligand displacement, radioligand", "IC50": "350 nM"}
{"SMILES": "C=C(CC)C(=O)c1ccc(OCC(=O)O)c(Cl)c1Cl", "target": "SLC22A8", "test": "transporter uptake, inhibitor", "IC50": "662 nM"}
{"SMILES": "CCCCCCCCCCCCNC(=S)NCCCC[C@H](NC(=O)C1CCCCC1)C(=O)N[C@H](C)C(=O)N[C@@H](CCCNC(=N)N)C(N)=O", "target": "SIRT2", "test": "enzyme activity, inhibitor", "IC50": "160 nM"}
{"SMILES": "C[C@H](CCCOc1cccc(CO)c1)[C@H]1CC[C@H]2[C@@H]3CC=C4C[C@@H](O)CC[C@]4(C)[C@H]3CC[C@]12C", "target": "RORC", "test": "reporter gene, inverse agonist, luciferase", "IC50": "193 nM"}
{"SMILES": "CN1CCN(c2ccc(Nc3ncc4cc(C#N)c(=O)n(C5CCCC5)c4n3)cc2)CC1", "target": "Ephrin type-A receptor 5 (EPHA5, Homo sapiens, UniProt P54756)", "test": "enzyme activity, inhibitor", "IC50": "408 nM"}
{"SMILES": "O=S(=O)(c1cccc(C(F)(F)F)n1)N1CCc2ccc(OCc3c(F)cccc3Cl)cc21", "target": "RORC", "test": "ligand displacement, radioligand", "IC50": "250 nM"}
{"SMILES": "CCCCCCCCCCCCNC(=S)NCCCC[C@H](NC(=O)OCc1ccccc1)C(=O)N[C@@H](Cc1c[nH]c2ccccc12)C(=O)N[C@@H](CCCCN)C(N)=O", "target": "SIRT2", "test": "enzyme activity, inhibitor", "IC50": "220 nM"}
{"SMILES": "O=S(=O)(c1cccc(C(F)(F)F)c1)N1CCc2ccc(OCc3c(Cl)cccc3C(F)(F)F)cc21", "target": "RORC", "test": "ligand displacement, radioligand", "IC50": "170 nM"}
{"SMILES": "COc1cc(C=Cc2cc(-c3ccccc3)nc(O)n2)ccc1O", "target": "AMY2", "test": "enzyme activity, inhibitor, absorbance", "IC50": "23700 nM"}
{"SMILES": "CC(=O)Oc1ccccc1C(=O)Nc1ncc([N+](=O)[O-])s1", "target": "SLC22A8", "test": "transporter uptake, inhibitor", "IC50": "154 nM"}
{"SMILES": "O=S(=O)(c1ccnc(C(F)(F)F)c1)N1CCc2ccc(OCc3c(F)cccc3Cl)cc21", "target": "RORC", "test": "ligand displacement, radioligand", "IC50": "230 nM"}
{"SMILES": "CCCCCCCCCCCCNC(=S)NCCCC[C@H](NC(=O)OCc1ccccc1)C(=O)N[C@@H](Cc1c[nH]c2ccccc12)C(=O)N[C@@H](CC(N)=O)C(N)=O", "target": "SIRT2", "test": "enzyme activity, inhibitor", "IC50": "260 nM"}
{"SMILES": "O=C(Cc1cccs1)N[C@@H]1C(=O)N2C(C(=O)[O-])=C(C[n+]3ccccc3)CS[C@H]12", "target": "Chymotrypsinogen A (Bos taurus, UniProt P00766)", "test": "enzyme activity, inhibitor, fluorescence", "IC50": "6000 nM"}
{"SMILES": "O=S(=O)(c1cccc(C(F)(F)F)c1)N1CCc2ccc(OCc3c(F)cncc3Cl)cc21", "target": "RORC", "test": "ligand displacement, radioligand", "IC50": "230 nM"}
{"SMILES": "CCn1ncc2c1-c1cnc(N)c(c1)O[C@H](C)c1cc(F)ccc1-c1nn(C)nc1C2", "target": "Tyrosine-protein kinase Fer (FER, Homo sapiens, UniProt P16591)", "test": "enzyme activity, inhibitor, radiometric", "IC50": "24 nM"}
